Measured values reported in ChEMBL document CHEMBL1138470, “Discovery and characterization of the N-phenyl-N'-naphthylurea class of p38 kinase inhibitors” (Bioorg Med Chem Lett, 2009).
Calls of active or inactive are those of the source. No cut-off for these calls is given here.

Columns and labels:
[1] = biological target: T1, Mitogen-activated protein kinase 14 (Homo sapiens, UniProt Q16539)
Blood = assay: Inhibition of LPS-induced TNFalpha production in human whole blood; assay type: functional, tissue-based
Procedure, shortened: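 LPS-stimulated TNFα production in whole blood from human donors; IC50 reported as geometric mean of 4–12 donor experiments, SD typically ±50% of the value.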

THP-1 = assay: Inhibition of LPS-induced TNFalpha production in human THP1 cells; assay type: functional, cell-based
Procedure, shortened: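 LPS-stimulated TNFα release from THP-1 cells; IC50 values are means of 2–4 experiments, SD for n > 2 typically ±50% of the value.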

[2] = biological target: T1, Mitogen-activated protein kinase 14; assay: Binding affinity to p38alpha assessed as inhibition of ATF2 phosphorylation preincubated for 4 hrs
Mus musculus = assay: Inhibition of LPS-induced endotoxemia in mouse assessed as inhibition of TNFalpha production at 3 mg/kg, po; assay type: functional
Procedure, shortened: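 Mouse LPS-induced endotoxemia model; compound given orally at 3 mg/kg, and TNFα production is measured and expressed as percent inhibition.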

[3] = biological target: T1, Mitogen-activated protein kinase 14; assay: Binding affinity to p38alpha by exchange curve binding kinetic analysis
[4] = Aqueous solubility at pH 7.4; assay type: physicochemical
[5] = biological target: Tyrosine-protein kinase TXK (Homo sapiens) (UniProt P42681); assay: Inhibition of TXK at => 3 ug/mL
[6] = Inhibition of PKA at => […] ug/mL
[7] = biological target: MAP kinase-activated protein kinase 2 (Homo sapiens) (UniProt P49137); assay: Inhibition of MAPKAPK2 at => […] ug/mL
[8] = biological target: Tyrosine-protein kinase Lyn (Homo sapiens, UniProt P07948); assay: Inhibition of Lyn
Ephrin type-A receptor 3 = Ephrin type-A receptor 3 (Homo sapiens, UniProt P29320); assay: Inhibition of HEK
[9] = biological target: Glycogen synthase kinase-3 beta (Homo sapiens) (UniProt P49841); assay: Inhibition of GSK3-beta at => 3 ug/mL
Glycogen synthase kinase-3 beta (Homo sapiens), sequence (P49841 whole entry, looked up): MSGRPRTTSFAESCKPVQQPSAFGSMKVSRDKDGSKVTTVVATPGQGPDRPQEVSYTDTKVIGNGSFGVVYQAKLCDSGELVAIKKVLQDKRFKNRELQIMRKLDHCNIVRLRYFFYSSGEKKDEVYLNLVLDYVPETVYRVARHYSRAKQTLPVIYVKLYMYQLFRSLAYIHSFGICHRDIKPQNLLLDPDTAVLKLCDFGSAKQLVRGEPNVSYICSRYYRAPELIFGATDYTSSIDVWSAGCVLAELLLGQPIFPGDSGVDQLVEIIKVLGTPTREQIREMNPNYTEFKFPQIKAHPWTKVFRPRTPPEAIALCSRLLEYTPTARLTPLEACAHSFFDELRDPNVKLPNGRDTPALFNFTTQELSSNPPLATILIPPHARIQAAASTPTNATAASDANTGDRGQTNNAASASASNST

[10] = biological target: RAF proto-oncogene serine/threonine-protein kinase (Homo sapiens, UniProt P04049); assay: Inhibition of craf
[11] = biological target: 3-phosphoinositide-dependent protein kinase 1 (Homo sapiens) (UniProt O15530); assay: Inhibition of PDK1 at => 3 ug/mL
[12] = biological target: Epidermal growth factor receptor (Homo sapiens, UniProt P00533); assay: Inhibition of EGFR
[13] = biological target: Focal adhesion kinase 1 (Homo sapiens) (UniProt Q05397); assay: Inhibition of PTK2 at => 3 ug/mL
[14] = Inhibition of FGFR
[15] = biological target: Serine/threonine-protein kinase Sgk1 (Homo sapiens) (UniProt O00141); assay: Inhibition of SGK at => 3 ug/mL
[16] = biological target: Ribosomal protein S6 kinase beta-1 (Homo sapiens) (UniProt P23443); assay: Inhibition of S6K1 at => 3 ug/mL
Ribosomal protein S6 kinase beta-1 (Homo sapiens), sequence (P23443 whole entry, looked up): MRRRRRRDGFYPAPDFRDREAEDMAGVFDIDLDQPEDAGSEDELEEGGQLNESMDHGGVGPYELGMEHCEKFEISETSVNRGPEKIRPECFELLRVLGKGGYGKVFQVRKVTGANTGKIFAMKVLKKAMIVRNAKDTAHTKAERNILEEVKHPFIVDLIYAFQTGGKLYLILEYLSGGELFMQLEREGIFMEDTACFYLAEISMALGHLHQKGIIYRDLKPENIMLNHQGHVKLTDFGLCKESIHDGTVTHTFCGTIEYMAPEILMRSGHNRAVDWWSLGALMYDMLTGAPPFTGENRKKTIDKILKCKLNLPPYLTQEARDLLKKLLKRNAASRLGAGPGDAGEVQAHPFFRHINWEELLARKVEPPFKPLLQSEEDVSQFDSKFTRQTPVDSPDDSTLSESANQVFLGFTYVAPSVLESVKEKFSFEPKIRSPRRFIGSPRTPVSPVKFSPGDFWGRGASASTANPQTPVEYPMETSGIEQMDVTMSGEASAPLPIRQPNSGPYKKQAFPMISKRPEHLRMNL

[17] = biological target: Rho-associated protein kinase 2 (Homo sapiens) (UniProt O75116); assay: Inhibition of ROCK2 at => 3 ug/mL
[18] = biological target: Ribosomal protein S6 kinase alpha-3 (Homo sapiens) (UniProt P51812); assay: Inhibition of RSK2 at => 3 ug/mL
Ribosomal protein S6 kinase alpha-3 (Homo sapiens), sequence (P51812 whole entry): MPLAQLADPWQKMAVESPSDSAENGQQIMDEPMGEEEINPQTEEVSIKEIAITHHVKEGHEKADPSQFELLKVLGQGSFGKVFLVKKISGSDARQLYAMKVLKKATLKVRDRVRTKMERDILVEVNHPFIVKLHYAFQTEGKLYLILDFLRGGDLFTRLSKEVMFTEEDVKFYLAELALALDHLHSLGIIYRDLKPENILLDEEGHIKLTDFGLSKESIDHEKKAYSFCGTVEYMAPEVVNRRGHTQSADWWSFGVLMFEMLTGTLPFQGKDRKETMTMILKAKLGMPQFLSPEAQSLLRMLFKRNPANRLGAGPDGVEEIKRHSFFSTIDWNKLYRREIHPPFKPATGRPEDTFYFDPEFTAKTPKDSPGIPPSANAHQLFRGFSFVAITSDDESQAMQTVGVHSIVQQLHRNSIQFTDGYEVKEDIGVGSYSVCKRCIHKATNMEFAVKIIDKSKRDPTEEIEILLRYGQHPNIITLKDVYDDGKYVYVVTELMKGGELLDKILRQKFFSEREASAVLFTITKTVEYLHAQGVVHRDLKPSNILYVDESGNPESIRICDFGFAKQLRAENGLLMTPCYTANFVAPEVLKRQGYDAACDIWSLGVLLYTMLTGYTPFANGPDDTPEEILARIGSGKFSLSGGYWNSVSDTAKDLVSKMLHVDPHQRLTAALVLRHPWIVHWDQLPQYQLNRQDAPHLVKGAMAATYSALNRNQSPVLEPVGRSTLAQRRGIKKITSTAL

[19] = biological target: Tyrosine-protein kinase SYK (Homo sapiens) (UniProt P43405); assay: Inhibition of SYK at => 3 ug/mL
[20] = biological target: Cyclin-dependent kinase 1 (Homo sapiens) (UniProt P06493); assay: Inhibition of CDK1 at => 3 ug/mL
[21] = Inhibition of CK2 at => 3 ug/mL
[22] = biological target: Mitogen-activated protein kinase kinase kinase 14 (Homo sapiens) (UniProt Q99558); assay: Inhibition of NIK at => 3 ug/mL
[23] = biological target: Serine/threonine-protein kinase B-raf (Homo sapiens, UniProt P15056); assay: Inhibition of bRaf
[24] = biological target: Tyrosine-protein kinase ABL1 (Homo sapiens, UniProt P00519); assay: Inhibition of Abl
[25] = biological target: Ribosomal protein S6 kinase alpha-3 (Homo sapiens) (UniProt P51812); assay: Inhibition of MAPKAPK1B at => […] ug/mL
[26] = biological target: Hepatocyte growth factor receptor (Homo sapiens) (UniProt P08581); assay: Inhibition of HGFR at => 3 ug/mL
[27] = biological target: Mitogen-activated protein kinase 8 (Homo sapiens) (UniProt P45983); assay: Inhibition of […] at => 3 ug/mL
[28] = biological target: Tyrosine-protein kinase Lck (Homo sapiens) (UniProt P06239); assay: Inhibition of LCK at => 3 ug/mL
[29] = biological target: Insulin-like growth factor 1 receptor (Homo sapiens) (UniProt P08069); assay: Inhibition of IGF1R at => 3 ug/mL
[30] = Inhibition of VEGFR
[31] = biological target: Dual specificity tyrosine-phosphorylation-regulated kinase 1A (Homo sapiens) (UniProt Q13627); assay: Inhibition of DYRK1A at => 3 ug/mL
[32] = biological target: MAP kinase-activated protein kinase 5 (Homo sapiens) (UniProt Q8IW41); assay: Inhibition of PRAK at => 3 ug/mL
[33] = biological target: Mitogen-activated protein kinase 9 (Homo sapiens, UniProt P45984); assay: Inhibition of JNK2alpha2 by exchange curve binding kinetic analysis
Mitogen-activated protein kinase 9, sequence (P45984 whole entry): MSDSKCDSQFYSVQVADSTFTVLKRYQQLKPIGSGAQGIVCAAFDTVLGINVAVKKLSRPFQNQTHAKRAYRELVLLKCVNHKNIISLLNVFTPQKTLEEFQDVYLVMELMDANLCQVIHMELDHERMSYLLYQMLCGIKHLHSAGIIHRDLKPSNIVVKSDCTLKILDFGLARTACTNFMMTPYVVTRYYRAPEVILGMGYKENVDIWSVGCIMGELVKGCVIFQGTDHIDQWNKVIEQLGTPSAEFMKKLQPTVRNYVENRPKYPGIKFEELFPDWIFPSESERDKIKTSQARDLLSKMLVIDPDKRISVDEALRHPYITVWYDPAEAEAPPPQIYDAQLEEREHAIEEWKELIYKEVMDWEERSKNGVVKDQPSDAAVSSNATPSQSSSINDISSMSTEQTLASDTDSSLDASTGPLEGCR

[34] = Inhibition of ERK at => 3 ug/mL
[35] = Inhibition of pp60src
[36] = biological target: Tyrosine-protein kinase JAK3 (Homo sapiens) (UniProt P52333); assay: Inhibition of JAK3 at => 3 ug/mL
[37] = biological target: Tyrosine-protein kinase BTK (Homo sapiens) (UniProt Q06187); assay: Inhibition of BTK at => 3 ug/mL
Tyrosine-protein kinase BTK (Homo sapiens), sequence (Q06187 whole entry): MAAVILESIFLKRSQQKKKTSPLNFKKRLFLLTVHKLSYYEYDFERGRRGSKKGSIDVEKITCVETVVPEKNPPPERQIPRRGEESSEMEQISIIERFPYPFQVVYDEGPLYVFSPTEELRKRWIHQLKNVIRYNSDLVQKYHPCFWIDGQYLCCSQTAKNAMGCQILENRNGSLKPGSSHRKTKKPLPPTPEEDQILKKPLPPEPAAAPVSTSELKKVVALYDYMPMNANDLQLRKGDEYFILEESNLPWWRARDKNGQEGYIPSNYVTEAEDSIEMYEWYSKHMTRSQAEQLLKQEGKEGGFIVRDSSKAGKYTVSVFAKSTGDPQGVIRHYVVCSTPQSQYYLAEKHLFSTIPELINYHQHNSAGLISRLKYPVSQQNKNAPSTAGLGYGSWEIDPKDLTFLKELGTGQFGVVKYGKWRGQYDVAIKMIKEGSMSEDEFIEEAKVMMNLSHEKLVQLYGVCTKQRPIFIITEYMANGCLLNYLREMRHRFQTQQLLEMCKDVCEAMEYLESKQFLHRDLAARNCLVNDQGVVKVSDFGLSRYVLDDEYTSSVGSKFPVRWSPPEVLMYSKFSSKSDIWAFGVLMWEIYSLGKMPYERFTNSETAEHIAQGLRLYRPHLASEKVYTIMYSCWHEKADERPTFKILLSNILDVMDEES

[38] = biological target: RAC-alpha serine/threonine-protein kinase (Homo sapiens, UniProt P31749); assay: Inhibition of PKBalpha/Akt1
[39] = Inhibition of PHK1 at => 3 ug/mL
[40] = Inhibition of PI3K at => 3 ug/mL
[41] = biological target: Tyrosine-protein kinase CSK (Homo sapiens) (UniProt P41240); assay: Inhibition of CSK at 3 uM
[42] = biological target: Insulin receptor (Homo sapiens) (UniProt P06213); assay: Inhibition of IR at => 3 ug/mL
Insulin receptor (Homo sapiens), sequence (P06213 28-758 limits assumed): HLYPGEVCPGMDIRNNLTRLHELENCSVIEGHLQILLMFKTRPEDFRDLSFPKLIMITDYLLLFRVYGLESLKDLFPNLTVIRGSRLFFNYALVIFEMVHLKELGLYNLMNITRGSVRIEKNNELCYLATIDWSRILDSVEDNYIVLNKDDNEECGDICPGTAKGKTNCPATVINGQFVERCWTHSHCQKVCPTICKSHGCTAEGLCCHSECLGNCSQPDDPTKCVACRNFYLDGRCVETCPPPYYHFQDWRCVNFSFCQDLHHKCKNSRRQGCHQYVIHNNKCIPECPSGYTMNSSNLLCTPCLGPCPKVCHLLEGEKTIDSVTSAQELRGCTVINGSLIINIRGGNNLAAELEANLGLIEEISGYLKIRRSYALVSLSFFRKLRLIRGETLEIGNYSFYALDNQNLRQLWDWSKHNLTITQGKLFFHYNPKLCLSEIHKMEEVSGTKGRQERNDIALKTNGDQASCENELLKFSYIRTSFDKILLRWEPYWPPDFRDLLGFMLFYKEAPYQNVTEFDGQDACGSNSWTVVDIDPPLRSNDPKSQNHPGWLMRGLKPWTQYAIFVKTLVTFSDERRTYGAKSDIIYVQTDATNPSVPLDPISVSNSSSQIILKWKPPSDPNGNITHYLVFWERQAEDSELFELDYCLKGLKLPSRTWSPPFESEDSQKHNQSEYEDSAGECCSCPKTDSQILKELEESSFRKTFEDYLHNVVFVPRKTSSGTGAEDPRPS
Insulin receptor (Homo sapiens), sequence (P06213 763-1382 limits assumed): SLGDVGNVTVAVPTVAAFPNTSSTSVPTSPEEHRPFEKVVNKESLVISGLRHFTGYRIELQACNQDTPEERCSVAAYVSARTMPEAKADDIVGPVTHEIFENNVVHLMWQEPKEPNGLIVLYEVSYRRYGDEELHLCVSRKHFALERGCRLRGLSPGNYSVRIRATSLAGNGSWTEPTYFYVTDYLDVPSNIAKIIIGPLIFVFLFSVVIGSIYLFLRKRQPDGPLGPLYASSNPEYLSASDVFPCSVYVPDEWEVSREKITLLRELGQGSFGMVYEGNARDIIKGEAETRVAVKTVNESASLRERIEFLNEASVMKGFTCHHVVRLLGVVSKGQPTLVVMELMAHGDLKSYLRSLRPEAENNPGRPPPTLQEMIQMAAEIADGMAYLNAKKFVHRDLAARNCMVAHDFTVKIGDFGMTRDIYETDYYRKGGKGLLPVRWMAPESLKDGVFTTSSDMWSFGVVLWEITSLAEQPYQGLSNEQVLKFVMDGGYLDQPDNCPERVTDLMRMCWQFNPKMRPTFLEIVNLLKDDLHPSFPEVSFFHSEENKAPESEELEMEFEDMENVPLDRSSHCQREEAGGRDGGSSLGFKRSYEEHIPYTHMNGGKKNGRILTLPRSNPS

Ephrin type-A receptor 2 = Ephrin type-A receptor 2 (Homo sapiens, UniProt P29317); assay: Inhibition of ECK
[43] = Inhibition of IKK at => 3 ug/mL
[44] = biological target: Dual specificity mitogen-activated protein kinase kinase 1 (Homo sapiens) (UniProt Q02750); assay: Inhibition of MKK1 at => 3 ug/mL
Dual specificity mitogen-activated protein kinase kinase 1 (Homo sapiens), sequence (Q02750 whole entry): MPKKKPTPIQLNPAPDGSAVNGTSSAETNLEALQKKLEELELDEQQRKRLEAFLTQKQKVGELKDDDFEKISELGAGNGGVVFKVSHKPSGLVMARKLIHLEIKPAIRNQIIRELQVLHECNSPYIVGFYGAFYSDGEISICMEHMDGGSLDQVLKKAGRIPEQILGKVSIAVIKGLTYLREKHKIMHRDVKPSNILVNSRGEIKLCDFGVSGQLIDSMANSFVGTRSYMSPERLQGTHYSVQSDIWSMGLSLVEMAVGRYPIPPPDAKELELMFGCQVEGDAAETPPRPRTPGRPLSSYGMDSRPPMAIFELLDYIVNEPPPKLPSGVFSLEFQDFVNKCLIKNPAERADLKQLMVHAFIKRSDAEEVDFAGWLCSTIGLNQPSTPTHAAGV

[45] = biological target: Protein kinase C alpha type (Homo sapiens) (UniProt P17252); assay: Inhibition of PKCalpha at => 3 ug/mL
[46] = biological target: Casein kinase I isoform alpha (Homo sapiens) (UniProt P48729); assay: Inhibition of CK1 at => 3 ug/mL
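Throughout, for Tm: thermal denaturation measurement of the p38alpha–inhibitor complex, reporting its melting point as a readout of binding.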

T1 sequence (Q16539 whole entry): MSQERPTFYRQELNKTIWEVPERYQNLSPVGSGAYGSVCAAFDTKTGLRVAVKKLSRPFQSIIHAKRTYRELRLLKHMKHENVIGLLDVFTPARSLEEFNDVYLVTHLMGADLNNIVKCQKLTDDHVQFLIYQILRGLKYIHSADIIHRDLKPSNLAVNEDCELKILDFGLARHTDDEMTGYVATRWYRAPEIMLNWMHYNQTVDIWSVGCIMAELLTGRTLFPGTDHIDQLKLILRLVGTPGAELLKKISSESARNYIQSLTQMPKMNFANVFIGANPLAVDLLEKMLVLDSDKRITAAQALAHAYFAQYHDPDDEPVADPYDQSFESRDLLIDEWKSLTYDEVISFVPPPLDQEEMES

COc1c(NC(C)=O)cc(C(C)(C)C)cc1NC(=O)Nc1ccc(-c2ccc(CN3CCOCC3)nc2)c2ccccc12
Tm [1]: 63.6 °C | IC50 (Blood): 35 nM | IC50 (THP-1): 9 nM

COc1ccc(C(C)(C)C)cc1NC(=O)Nc1cccc2ccccc12
IC50 [2]: 3900 nM | Tm [1]: 50.3 °C

Cc1ccc(C(C)C)cc1NC(=O)Nc1ccc(-c2ccc(CN3CCOCC3)nc2)c2ccccc12
Tm [1]: 52.3 °C | IC50 (THP-1): 76 nM

Cc1ccc(-n2nc(C(C)(C)C)cc2NC(=O)Nc2ccc(OCCN3CCOCC3)c3ccccc23)cc1 [DORAMAPIMOD]
Activity (Mus musculus): inactive | IC50 (Blood): 780 nM | IC50 (THP-1): 18 nM

Cc1ccc(C(C)(C)C)cc1NC(=O)Nc1ccc(OCCN2CCOCC2)c2ccccc12
Tm [1]: 52.7 °C | IC50 (Blood): > 10000 nM | IC50 (THP-1): 380 nM

CCc1ccc(C(C)(C)C)cc1NC(=O)Nc1ccc(-c2ccc(CN3CCOCC3)nc2)c2ccccc12
Tm [1]: 53.9 °C | IC50 (Blood): 700 nM | IC50 (THP-1): 8.8 nM

COc1c(N)cc(C(C)(C)C)cc1NC(=O)Nc1ccc(-c2ccc(CN3CCOCC3)nc2)c2ccccc12
Tm [1]: 61.5 °C | IC50 (Blood): 22 nM | IC50 (THP-1): 5 nM

COc1c(NC(=O)c2cc3ccccc3s2)cc(C(C)(C)C)cc1NS(C)(=O)=O
IC50 [2]: 2700 nM | Tm [1]: 51.4 °C

CNC(=O)c1cc(C(C)(C)C)cc(NC(=O)Nc2ccc(-c3ccc(CN4CCOCC4)nc3)c3ccccc23)c1OC
Tm [1]: 65.6 °C | IC50 (Blood): 97 nM | IC50 (THP-1): 10 nM

COc1ccc(C(C)(C)C)cc1NC(=O)c1cc2ccccc2o1
IC50 [2]: > 10000 nM | Tm [1]: 46.2 °C

COc1ccc(C(C)(C)C)cc1NC(=O)Nc1ccc(-c2ccc(CN3CCOCC3)nc2)c2ccccc12
Kd [3]: 1.8 nM | Tm [1]: 57.9 °C | IC50 (Blood): 140 nM | IC50 (THP-1): 5.5 nM | solubility [4]: < 0.5 µg/mL

CCC(=O)Nc1cc(C(C)(C)C)cc(NC(=O)Nc2ccc(-c3ccc(CN4CCOCC4)nc3)c3ccccc23)c1OC
Tm [1]: 58.7 °C | IC50 (Blood): 71 nM | IC50 (THP-1): 5.1 nM

COc1c(NC(=O)Nc2cccc3ccccc23)cc(C(C)(C)C)cc1NS(C)(=O)=O
IC50 [2]: 79 nM | Tm [1]: 56.3 °C

COc1c(NC(N)=O)cc(C(C)(C)C)cc1NC(=O)Nc1ccc(-c2ccc(CN3CCOCC3)nc2)c2ccccc12
Tm [1]: 56.7 °C | IC50 (Blood): 110 nM | IC50 (THP-1): 12 nM

Cn1nc(C(C)(C)C)cc1NC(=O)Nc1ccc(-c2ccc(CN3CCOCC3)nc2)c2ccccc12
Tm [1]: 57.9 °C | IC50 (Blood): 230 nM | IC50 (THP-1): 29 nM

COc1c(NC(=O)Nc2ccc(-c3ccc(CN4CCOCC4)nc3)c3ccccc23)cc(C(C)(C)C)cc1N(C)C(C)=O
Tm [1]: 64.9 °C | IC50 (Blood): 120 nM | IC50 (THP-1): 15 nM

COc1c(NC(=O)c2cc3ccccc3o2)cc(C(C)(C)C)cc1NS(C)(=O)=O
IC50 [2]: 4100 nM | Tm [1]: 48.8 °C

COc1c(NC(=O)Nc2ccc(-c3ccc(CN4CCOCC4)nc3)c3ccccc23)cc(C(C)(C)C)cc1C(N)=O
Tm [1]: 65.5 °C | IC50 (Blood): 74 nM | IC50 (THP-1): 9.4 nM

Cc1ccc(C(C)(C)C)cc1NC(=O)Nc1ccc(-c2ccc(CN3CCOCC3)nc2)c2ccccc12
Tm [1]: 54.6 °C | IC50 (Blood): 180 nM | IC50 (THP-1): 9.4 nM

Cn1nc(C(C)(C)C)cc1NC(=O)Nc1ccc(OCCN2CCOCC2)c2ccccc12
Tm [1]: 54.5 °C | IC50 (Blood): 10000 nM | IC50 (THP-1): 140 nM

COc1c(NC(=O)Nc2ccc(-c3ccc(CN4CCOCC4)nc3)c3ccccc23)cc(C(C)(C)C)cc1NS(C)(=O)=O
Activity [5]: inactive | Activity [6]: inactive | Activity [7]: inactive | IC50 [8]: 2400 nM | inhibition in vivo at 3 mg/kg (Mus musculus): 57% | IC50 (Ephrin type-A receptor 3): 3200 nM | Activity [9]: inactive | IC50 [10]: 880 nM | Activity [11]: inactive | IC50 [12]: 5400 nM | Activity [13]: inactive | IC50 [14]: 7700 nM | Activity [15]: inactive | Activity [16]: inactive | Activity [17]: inactive | Activity [18]: inactive | Activity [19]: inactive | Tm [1]: 63.3 °C | Activity [20]: inactive | Activity [21]: inactive | Activity [22]: inactive | IC50 [23]: 7200 nM | IC50 [24]: 480 nM | Activity [25]: inactive | Activity [26]: inactive | Activity [27]: inactive | Activity [28]: inactive | Activity [29]: inactive | IC50 [30]: 3000 nM | Activity [31]: inactive | Activity [32]: inactive | IC50 [33]: 3 nM | IC50 (Blood): 46 nM | Activity [34]: inactive | IC50 [35]: 8200 nM | IC50 (THP-1): 10 nM | Activity [36]: inactive | Activity [37]: inactive | IC50 [38]: 6400 nM | Activity [39]: inactive | Activity [40]: inactive | inhibition [41]: 62% | Activity [42]: inactive | IC50 (Ephrin type-A receptor 2): 5200 nM | Activity [43]: inactive | Activity [44]: inactive | Activity [45]: inactive | Activity [46]: inactive

Cc1ccc(-n2nc(C(C)(C)C)cc2NC(=O)Nc2ccc(-c3ccc(CN4CCOCC4)nc3)c3ccccc23)cc1
Tm [1]: 63.6 °C | IC50 (Blood): 220 nM | IC50 (THP-1): 8 nM

COc1ccc(C(C)(C)C)cc1NC(=O)c1cc2ccccc2s1
IC50 [2]: > 10000 nM | Tm [1]: 46.9 °C

COc1c(NC(=O)Nc2ccc(-c3ccc(CN4CCOCC4)nc3)c3ccccc23)cc(C(C)(C)C)cc1C(=O)N(C)C
Tm [1]: 56.2 °C | IC50 (Blood): 97 nM | IC50 (THP-1): 12 nM

COC(=O)Nc1cc(C(C)(C)C)cc(NC(=O)Nc2ccc(-c3ccc(CN4CCOCC4)nc3)c3ccccc23)c1OC
Tm [1]: 58.1 °C | IC50 (Blood): 110 nM | IC50 (THP-1): 8.5 nM

Cc1ncc(-c2ccc(C(C)(C)C)cc2NC(=O)Nc2ccc(-c3ccc(CN4CCOCC4)nc3)c3ccccc23)cn1
Tm [1]: 56.6 °C | IC50 (Blood): 350 nM | IC50 (THP-1): 29 nM
